hIAP activ = human IAP activators, primary screen, biochemical, luminescence, uHTS; activation factor at 10 µM; purified human IAP, CDP-Star luminescence, 30 min; stronger effect = higher value; 1 = vehicle-only enzyme, 0 = enzyme-free background; Intestinal-type alkaline phosphatase (Homo sapiens), P09923; 0.16% of 330,000 active; AID 2524, 2010;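 active = activation factor of the enzyme at least 2-fold when tested at 20 µM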
Target sequence (P09923 whole entry, looked up): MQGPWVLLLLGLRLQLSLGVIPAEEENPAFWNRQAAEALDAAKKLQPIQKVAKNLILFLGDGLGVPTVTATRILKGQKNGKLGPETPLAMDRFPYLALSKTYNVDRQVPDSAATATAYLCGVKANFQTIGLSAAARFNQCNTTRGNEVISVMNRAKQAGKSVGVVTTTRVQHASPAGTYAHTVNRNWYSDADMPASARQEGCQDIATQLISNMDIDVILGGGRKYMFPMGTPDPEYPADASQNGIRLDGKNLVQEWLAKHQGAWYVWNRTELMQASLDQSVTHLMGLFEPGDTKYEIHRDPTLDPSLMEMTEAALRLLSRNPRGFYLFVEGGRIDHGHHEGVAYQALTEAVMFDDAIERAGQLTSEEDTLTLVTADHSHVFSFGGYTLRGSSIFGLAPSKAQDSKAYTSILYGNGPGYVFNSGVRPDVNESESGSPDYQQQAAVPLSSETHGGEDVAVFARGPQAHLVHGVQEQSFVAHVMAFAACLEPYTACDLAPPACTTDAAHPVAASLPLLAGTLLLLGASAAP
hIAP block = human IAP inhibitors, primary screen, biochemical, luminescence, uHTS; AID 2544, 2010; inhibition, % at 10 µM; 0.12% of 330,000 active; purified IAP, CDP-Star luminescence, 30 min;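 active = inhibition reaching a set limit with compound at 10 µM in the primary screen, cut at about 35% in these data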
mIAP activ = activators of mouse IAP, primary screen, biochemical, luminescence, uHTS. muIAP, CDP-Star luminescence, 30 min; stronger effect = higher value; 1 = vehicle-only enzyme signal, 0 = enzyme-free wells. 0.24% of 330,000 active. activation factor at 10 µM. AID 2805, 2010. intestinal alkaline phosphatase [Mus musculus];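 active = activation factor of at least 2 at 20 µM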
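Assay system: mouse IAP enzyme; reagent: chemiluminescent substrate CDP-Star; dosing: test compounds delivered from DMSO solution; schedule: 30 min at room temperature; measured by: luminescence from enzymatic CDP-Star hydrolysis; controls: DMSO-only wells and no-enzyme negative control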
mIAP inh = inhibitors of mouse IAP, primary screen, biochemical, luminescence, uHTS. intestinal alkaline phosphatase [Mus musculus]. purified mouse IAP, CDP-Star luminescence, 30 min. inhibition, % at 10 µM. 0.2% of 330,000 active. AID 2806, 2010;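 active = inhibition of at least 40% at 10 µM in the primary screen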
bIAP activator = bovine intestinal alkaline phosphatase activators, primary screen, biochemical, bovine IAP, CDP-star luminescence. alkaline phosphatase, intestinal [Bos taurus]. purified bovine IAP, 30 min; stronger effect = higher value; fold of DMSO-control signal, blank-subtracted. activation factor at 20 µM. 0.17% of 200,000 active;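 active = activation factor of 2 or more at 20 µM, a signal rise over negative controls twice the positive control's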
bIAP inh = bovine intestinal alkaline phosphatase inhibitors, primary screen, selectivity assay for TNAP inhibitor project, biochemical, bovine IAP, CDP-star luminescence. purified bovine IAP, 30 min. AID 1019, 2008. alkaline phosphatase, intestinal [Bos taurus]. 190,000 tested, under 10 active. inhibition, % at 20 µM;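 active = over 50% inhibition of intestinal alkaline phosphatase at 20 µM in the single-dose screen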
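Incubation: 30 min reaction at room temperature / Material: purified bovine intestinal alkaline phosphatase (IAP) enzyme / Input: enzyme at 1/65,000,000 dilution / Dosing: 20 µM single dose / Signal: CDP-star luminescence signal / Reagent: CDP-star chemiluminescent phosphatase substrate, 30 µM final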
Hits are given with their value; – = inactive; · = not tested or not shown. Rows were chosen to be rich in hits. Some 0.77% of all compounds tested hit in one or more screens of this group.

SMILES	hIAP activ	hIAP block	mIAP activ	mIAP inh	bIAP activator	bIAP inh
Cc1cc(-c2csc(N)n2)c(C)n1C	–	–	–	–	–	–
CCOC(=O)c1c(N)sc(=S)c2c1CCC2	–	–	–	41.1	–	–
COc1ccc(-c2nc3ccccc3n2Cc2ccccc2)cc1	–	–	–	–	3	–
C[C@H]1C(c2ccc(F)cc2)=NN(c2ccccc2)[C@@H]1CO	·	·	–	–	·	·
CC(=O)c1ccc(-c2ccc(/C=C(/Sc3n[nH]c(C)n3)C(=O)O)o2)cc1	–	–	–	–	·	·
FC(F)(F)c1ccc(NC(=S)NCc2ccccc2)cc1	–	–	2	–	–	–
O=C(CSC(=S)N1CCN(c2ccccc2)CC1)Nc1nc(-c2ccccc2)c(-c2ccccc2)o1	–	–	–	–	2.2	–
COc1ccc(C2=NOC(Cn3nc(-c4ccccc4)cc3C(=O)NCc3ccc(C)cc3)C2)cc1 (centres undefined)	–	–	3.31	–	·	·
CCOC(CCNC(=O)c1cn(CCOC)c(=O)c2c1c1ccccc1n2C)OCC	–	–	–	–	·	·
CCOc1ccc(S(=O)(=O)NN)cc1	–	–	–	–	2	–
Clc1ccc(-n2nnc(-c3cccnc3Cl)n2)cc1Cl	–	–	–	49.2	–	–
COC(=O)c1cccc(NC(=O)NC23CC4CC(CC(C4)C2)C3)c1	–	–	2.6	–	–	–
COc1cccc(C(=O)Nc2cccc3ccccc23)c1	–	–	–	–	·	·
Cc1ccc(-n2ncc3c(NNC(=O)c4ccco4)ncnc32)c(C)c1	2.98	–	–	–	–	–
CCOc1ccc(N2C(=O)C3ON(C)C(c4ccc([N+](=O)[O-])cc4)C3C2=O)cc1 (centres undefined)	–	–	–	–	·	·
CCOc1ccccc1C(=O)NC1CC2CCCC(C1)N2Cc1nnnn1Cc1ccco1 (centres undefined)	–	–	–	–	–	–
Cc1cc(OCCCCCn2ccnc2)cc(C)c1Cl	–	–	–	–	68.3	–
COc1ccc(NC(=O)Nc2cccc(OC)c2)cc1	–	–	–	–	·	·
CC(C)c1ccc(NC(=O)NC2CC3CCC(C2)N3Cc2cccs2)cc1 (centres undefined)	–	–	–	–	–	–
CC1(C)OC(c2ccccc2)=C/C(=C/C=C2C(=O)c3ccccc3C2=O)O1	–	49.1	–	–	–	–
CCn1c(C)c(CS(=O)(=O)c2ccccc2)[nH]c1=O	–	–	–	–	–	–
COc1ccc(NC(=O)Nc2cccc3c2O[C@H](CN(C)S(=O)(=O)c2cn(C)cn2)[C@@H](C)CN([C@H](C)CO)C3=O)cc1	–	–	–	–	·	·
CCCc1c(NC(=O)Nc2ccc(F)cc2)cnn1-c1ccccc1	–	–	2.3	–	·	·
N#C/C(=C/c1ccc(-c2ccc(S(N)(=O)=O)cc2)o1)c1nc2ccccc2s1	–	–	–	57	–	–
Cc1cc(=O)n2[nH]c(C(=O)O)nc2n1	–	–	–	–	–	–
SMILES	hIAP activ	hIAP block	mIAP activ	mIAP inh	bIAP activator	bIAP inh
Cc1ccc(-n2ncc3c(NCc4ccco4)ncnc32)c(C)c1	–	–	–	–	–	–
COC(=O)c1cccc(NC(=O)Nc2ccc(Cl)cc2)c1	–	–	2.2	–	·	·
Cc1cc(NCCCn2ccnc2)n2nc(-c3ccc(F)cc3)cc2n1	–	–	–	–	–	–
CC(=O)OCCCN1c2ccccc2Nc2nnc(-c3ccccc3)cc21	–	–	3.5	–	28	–
CC(C)CNC(=S)NC1CC2CCCC(C1)N2Cc1cccs1 (centres undefined)	–	–	2.63	–	–	–
Cc1cccc(NC(=S)NCCC(c2ccccc2)c2ccccc2)c1	–	–	7.6	–	–	–
COc1ccc(N2C3=C(CC4=C2CCCC4=O)C(=O)CCC3)cc1	–	–	–	46	–	–
Cc1ccc(C)c(CN2CCC(CNC(=O)CCc3nnc4ccc(N5CCCCC5)nn34)CC2)c1	–	–	–	–	·	·
COc1cccc(NC(=O)Nc2cc(Cl)ccc2C)c1	–	–	2.2	–	–	–
COc1cc(CNCc2ccccn2)ccc1OCc1ccc(Cl)cc1	–	–	–	–	–	–
C=CCN1C2CCCC1CC(NC(=O)Nc1cc(C)cc(C)c1)C2 (centres undefined)	–	–	–	–	2	–
CCCc1ccc(C(C)NC(=S)NC2CCCCC2)cc1 (centres undefined)	–	–	2.31	–	·	·
COc1ccc(N(CC(=O)Nc2ccc(Cc3ccncc3)cc2)S(=O)(=O)c2ccccc2)cc1	–	–	2.4	–	·	·
COc1ccc(NC(=O)NN2CCN(C)CC2)cc1OC	–	–	–	–	·	·
COc1ccc(Oc2cc(C(F)(F)F)nc(N(C)C)n2)cc1	–	–	–	–	–	–
S=C(NCCSCc1c(Cl)cccc1Cl)Nc1ccccc1	–	–	2.5	–	–	–
Fc1ccccc1CNC(=S)Nc1cccc(C(F)(F)F)c1	–	–	2.7	–	–	–
O=C(Nc1ccc(Br)cc1)Nc1ccccc1Cl	–	–	2	–	·	·
Cc1ccc(SCCNC(=S)Nc2ccc(C)c(C)c2)cc1	–	–	2.8	–	–	–
CCOc1ccc(C(C)NC(=S)NCc2ccc(Cl)cc2)cc1 (centres undefined)	–	–	4.01	–	–	–
CC(C)c1ccc(CNC(=O)C(=O)NCC2CCCO2)cc1 (centres undefined)	–	–	–	–	–	–
O=C(Nc1ccc(Cl)c(Cl)c1)Nc1cc(C(=O)NC2CC2)ccc1Cl	–	–	2.2	–	–	–
CCOC(=O)c1ccc(NC(=S)N2CCSC2c2ccc(Br)cc2)cc1 (centres undefined)	–	–	–	–	–	–
C=C(C)COc1ccc2c(C)c(CCC(=O)N3C[C@H]4C[C@@H](C3)c3cccc(=O)n3C4)c(=O)oc2c1	–	–	–	–	·	·
O=C(NCc1ccc(F)cc1)N1CCN(C(=O)c2ccccc2)CC1	–	–	–	–	·	·
CCOC(=O)c1c(-c2ccc(C)o2)csc1NC(=O)CN1CCCCC1	–	–	–	–	–	–
Fc1ccc(CNC(=S)Nc2cccc(C(F)(F)F)c2)cc1	–	–	2.6	–	–	–

Compound activity: PubChem, Sanford-Burnham Center for Chemical Genomics
